Data: ChEMBL document CHEMBL6092224, “The Discovery and Preclinical Profile of ALG-000184, a Prodrug of the Potent Hepatitis B Virus Capsid Assembly Modulator ALG-001075” (J Med Chem, 2024)

Experiments:
Cytochrome P450 2C9 = Cytochrome P450 2C9 (Homo sapiens, UniProt P11712); assay: Inhibition of CYP2C9 in human liver microsomes in presence of NADPH; format: ADME, Microsome
Method in brief: (§1)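 Pooled human liver microsomes with CYP isoform-specific probe substrates, in 100 mM potassium phosphate pH 7.4, 3 mM MgCl2 and 1 mM NADPH, at 37 °C. Final test ranges were 0.069–50 μM or 0.03–100 μM; IC50 was determined.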

[1] = Mutagenicity in Salmonella […] by Ames test; format: toxicity; settings: salmonella enterica subsp. enterica serovar typhimurium
[2] = Metabolic stability in rat liver microsomes assessed as half life at 1 uM incubated upto 60 mins in presence of NADPH; format: ADME, Microsome
Method in brief: (§2)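 Compound at 1 μM incubated at 37 °C with liver microsomes of each species for 0, 15, 30 and 60 min, with and without NADPH; half-life determined.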

[3] = Mutagenicity in Salmonella typhimurium TA100 by Ames test; format: toxicity; settings: salmonella enterica subsp. enterica serovar typhimurium
[4] = Metabolic stability in mouse plasma assessed as half life; format: ADME, cell-free
[5] = Metabolic stability in Cynomolgous monkey liver microsomes assessed as half life at 1 uM incubated upto 60 mins in presence of NADPH; format: ADME, Macaca fascicularis, Microsome; settings: cynomolgus monkey; method in brief: as §2
[6] = Mutagenicity in Salmonella typhimurium TA97a by Ames test; format: toxicity; settings: salmonella enterica subsp. enterica serovar typhimurium
[7] = Metabolic stability in rat plasma assessed as half life; format: ADME, cell-free
[8] = Metabolic stability in Cynomolgous monkey plasma assessed as half life; format: ADME, cell-free, Macaca fascicularis; settings: cynomolgus monkey
[9] = Metabolic stability in dog liver microsomes assessed as half life at 1 uM incubated upto 60 mins in presence of NADPH; format: ADME, Canis lupus familiaris, Microsome; method in brief: as §2
[10] = Mutagenicity in Salmonella typhimurium TA98 by Ames test; format: toxicity; settings: salmonella enterica subsp. enterica serovar typhimurium
[11] = target: Voltage-gated inwardly rectifying potassium channel KCNH2 (Homo sapiens, UniProt Q12809); assay: Inhibition of hERG expressed in mammalian cells at 10 uM by automated patch-clamp method; format: toxicity, cell-based
Voltage-gated inwardly rectifying potassium channel KCNH2, sequence (Q12809 whole entry): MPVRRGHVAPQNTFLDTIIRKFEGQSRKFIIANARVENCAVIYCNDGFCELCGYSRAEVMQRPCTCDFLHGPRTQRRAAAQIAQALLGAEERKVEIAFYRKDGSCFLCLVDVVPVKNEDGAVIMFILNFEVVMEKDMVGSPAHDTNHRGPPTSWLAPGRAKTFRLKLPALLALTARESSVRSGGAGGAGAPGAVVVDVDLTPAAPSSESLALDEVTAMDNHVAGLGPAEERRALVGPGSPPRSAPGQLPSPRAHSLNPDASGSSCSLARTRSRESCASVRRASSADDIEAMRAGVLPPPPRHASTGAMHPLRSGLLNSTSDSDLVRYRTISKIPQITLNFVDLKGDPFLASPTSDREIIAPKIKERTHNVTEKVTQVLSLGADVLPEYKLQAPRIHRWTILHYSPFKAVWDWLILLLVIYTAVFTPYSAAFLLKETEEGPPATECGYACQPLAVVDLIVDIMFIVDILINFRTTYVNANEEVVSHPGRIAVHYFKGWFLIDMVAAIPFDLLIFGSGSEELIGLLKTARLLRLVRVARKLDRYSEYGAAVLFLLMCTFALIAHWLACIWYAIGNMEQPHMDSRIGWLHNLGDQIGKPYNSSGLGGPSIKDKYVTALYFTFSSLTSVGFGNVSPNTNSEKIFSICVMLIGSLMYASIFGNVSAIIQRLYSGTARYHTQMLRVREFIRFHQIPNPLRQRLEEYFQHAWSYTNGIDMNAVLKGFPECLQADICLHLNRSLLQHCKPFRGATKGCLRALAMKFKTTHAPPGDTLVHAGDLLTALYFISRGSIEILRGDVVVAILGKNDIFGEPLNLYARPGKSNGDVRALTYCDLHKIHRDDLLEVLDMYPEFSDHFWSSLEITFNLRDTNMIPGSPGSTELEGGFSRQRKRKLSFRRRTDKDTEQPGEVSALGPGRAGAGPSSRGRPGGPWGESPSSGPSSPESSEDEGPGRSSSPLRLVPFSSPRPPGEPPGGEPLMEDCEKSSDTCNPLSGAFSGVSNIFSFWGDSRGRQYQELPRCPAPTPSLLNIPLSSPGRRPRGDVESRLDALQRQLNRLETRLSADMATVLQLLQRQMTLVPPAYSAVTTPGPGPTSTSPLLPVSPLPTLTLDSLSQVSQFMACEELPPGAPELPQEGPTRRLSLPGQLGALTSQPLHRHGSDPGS
Method in brief: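 Currents of hERG, Nav1.5 or Cav1.2 channels expressed in mammalian cells recorded by automated patch clamp (QPatch 48) at room temperature.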

UGT1A1 = UGT1A1 (Homo sapiens, UniProt P22309); assay: Inhibition of recombinant human UGT1A1 at 10 uM in presence of UDPGA relative to control
UGT1A1, sequence (P22309 whole entry): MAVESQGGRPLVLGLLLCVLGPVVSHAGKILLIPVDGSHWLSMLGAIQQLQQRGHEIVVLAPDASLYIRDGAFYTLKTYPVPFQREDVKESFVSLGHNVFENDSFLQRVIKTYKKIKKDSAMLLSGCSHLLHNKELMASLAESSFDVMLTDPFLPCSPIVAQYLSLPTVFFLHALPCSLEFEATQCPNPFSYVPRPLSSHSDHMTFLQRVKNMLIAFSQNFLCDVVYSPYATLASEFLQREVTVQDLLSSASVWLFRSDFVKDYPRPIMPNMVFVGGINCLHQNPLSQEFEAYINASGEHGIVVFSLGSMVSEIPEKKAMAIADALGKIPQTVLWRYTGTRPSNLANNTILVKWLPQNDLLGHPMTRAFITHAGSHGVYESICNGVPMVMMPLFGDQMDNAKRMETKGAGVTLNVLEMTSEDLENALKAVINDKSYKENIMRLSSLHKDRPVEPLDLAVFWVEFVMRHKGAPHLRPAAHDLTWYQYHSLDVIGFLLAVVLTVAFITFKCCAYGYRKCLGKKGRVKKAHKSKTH
Method in brief: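 Recombinant human UGT1A1 at 0.05 mg/mL with 5 mM UDPGA cofactor, 10 min incubation; test compound at single 10 μM concentration.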

[12] = Half life in Sprague-Dawley rat at 1 mg/kg, iv by LC-MS/MS analysis; format: ADME, organism-based; settings: in vivo
Method in brief: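 Single dose to fasted male C57BL6 mice, Sprague-Dawley rats, beagle dogs and cynomolgus monkeys, either IV at 1 mg/kg or PO as a solution at 5 mg/kg, in 80% PEG 400 in water. Plasma concentrations were measured by LC-MS/MS. PK parameters come from noncompartmental analysis using nominal doses and nominal sampling times.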

Cytochrome P450 3A4 = Cytochrome P450 3A4 (Homo sapiens, UniProt P08684); assay: Inhibition of CYP3A4 in human liver microsomes in presence of NADPH; format: ADME, Microsome
Method in brief: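 Pooled human liver microsomes in 100 mM potassium phosphate pH 7.4, 3 mM MgCl2, 1 mM NADPH, 37 °C, with CYP3A4-specific probe substrate; test compound over 0.069–50 μM or 0.03–100 μM final, IC50 derived.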

[13] = Genotoxicity in human TK6 cells measured for 4 to 27 hrs by micronucleus test; format: toxicity, cell-based; settings: time 4-27 hrs
Cytochrome P450 2C8 = Cytochrome P450 2C8 (Homo sapiens, UniProt P10632); assay: Inhibition of CYP2C8 in human liver microsomes in presence of NADPH; format: ADME, Microsome; method in brief: as §1
Cytochrome P450 2C8, sequence (P10632 whole entry): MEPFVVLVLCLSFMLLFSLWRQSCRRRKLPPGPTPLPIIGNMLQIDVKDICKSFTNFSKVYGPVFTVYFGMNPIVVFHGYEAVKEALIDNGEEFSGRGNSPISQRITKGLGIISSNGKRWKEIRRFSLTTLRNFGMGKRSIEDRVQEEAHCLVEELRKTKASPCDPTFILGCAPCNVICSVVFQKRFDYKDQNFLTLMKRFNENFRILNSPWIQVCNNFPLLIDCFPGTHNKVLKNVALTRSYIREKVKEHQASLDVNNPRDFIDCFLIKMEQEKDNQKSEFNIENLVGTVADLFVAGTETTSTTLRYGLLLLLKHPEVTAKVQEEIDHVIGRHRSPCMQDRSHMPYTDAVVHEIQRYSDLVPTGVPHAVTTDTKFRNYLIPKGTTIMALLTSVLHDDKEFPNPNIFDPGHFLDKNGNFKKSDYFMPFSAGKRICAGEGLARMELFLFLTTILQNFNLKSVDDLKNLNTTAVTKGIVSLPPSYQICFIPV

[14] = target: Solute carrier organic anion transporter family member 1B3 (Homo sapiens, UniProt Q9NPD5); assay: Inhibition of OATP1B3 (unknown origin) transfected in HEK293 cells; format: cell-based
Solute carrier organic anion transporter family member 1B3, sequence (Q9NPD5 whole entry): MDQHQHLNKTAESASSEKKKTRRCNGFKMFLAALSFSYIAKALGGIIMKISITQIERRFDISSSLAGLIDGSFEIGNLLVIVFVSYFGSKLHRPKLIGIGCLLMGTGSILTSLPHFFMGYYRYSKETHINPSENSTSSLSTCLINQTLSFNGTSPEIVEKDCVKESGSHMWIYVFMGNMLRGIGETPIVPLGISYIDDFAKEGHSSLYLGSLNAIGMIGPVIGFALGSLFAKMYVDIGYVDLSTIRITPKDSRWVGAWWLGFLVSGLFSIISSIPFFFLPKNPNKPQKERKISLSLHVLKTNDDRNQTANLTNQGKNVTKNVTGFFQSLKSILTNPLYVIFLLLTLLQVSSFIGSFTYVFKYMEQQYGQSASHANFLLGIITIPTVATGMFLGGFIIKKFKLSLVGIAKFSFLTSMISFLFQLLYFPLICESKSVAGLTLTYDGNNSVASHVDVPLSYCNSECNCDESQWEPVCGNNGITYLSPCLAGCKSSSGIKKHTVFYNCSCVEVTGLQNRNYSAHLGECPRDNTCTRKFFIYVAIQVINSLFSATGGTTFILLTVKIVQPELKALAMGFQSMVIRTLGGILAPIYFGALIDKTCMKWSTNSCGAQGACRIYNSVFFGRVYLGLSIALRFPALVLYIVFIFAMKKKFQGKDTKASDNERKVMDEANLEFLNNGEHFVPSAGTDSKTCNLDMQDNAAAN
Method in brief: (§3)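 HEK-293 cells transfected with the uptake transporter; uptake of known probe substrates measured with test compound at eight concentrations (0.0229–50.0 μM or 0.0457–100 μM); inhibition at each concentration used to calculate IC50.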

[15] = Metabolic stability in human plasma assessed as half life; format: ADME, cell-free
Cytochrome P450 2D6 = Cytochrome P450 2D6 (Homo sapiens, UniProt P10635); assay: Inhibition of CYP2D6 in human liver microsomes in presence of NADPH; format: ADME, Microsome; method in brief: as §1
Cytochrome P450 2D6, sequence (P10635 whole entry): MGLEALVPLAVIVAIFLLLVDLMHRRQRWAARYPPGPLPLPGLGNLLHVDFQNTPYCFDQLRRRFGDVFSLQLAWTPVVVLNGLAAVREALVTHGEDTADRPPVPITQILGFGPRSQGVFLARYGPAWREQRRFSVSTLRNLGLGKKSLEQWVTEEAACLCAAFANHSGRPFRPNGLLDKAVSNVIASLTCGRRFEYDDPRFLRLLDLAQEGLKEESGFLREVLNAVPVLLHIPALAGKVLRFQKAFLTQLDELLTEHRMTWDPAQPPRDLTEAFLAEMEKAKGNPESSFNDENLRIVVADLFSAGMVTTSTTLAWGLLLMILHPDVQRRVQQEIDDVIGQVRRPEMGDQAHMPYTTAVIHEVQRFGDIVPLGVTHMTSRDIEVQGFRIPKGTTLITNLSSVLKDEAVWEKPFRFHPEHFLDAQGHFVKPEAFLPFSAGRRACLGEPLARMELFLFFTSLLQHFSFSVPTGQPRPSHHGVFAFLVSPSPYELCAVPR

Cytochrome P450 1A2 = Cytochrome P450 1A2 (Homo sapiens, UniProt P05177); assay: Inhibition of CYP1A2 in human liver microsomes in presence of NADPH; format: ADME, Microsome; method in brief: as §1
Cytochrome P450 2B6 = target: T1, Cytochrome P450 2B6 (Homo sapiens, UniProt P20813); assay: Inhibition of CYP2B6 in human liver microsomes in presence of NADPH; format: ADME, Microsome; method in brief: as §1
T1 sequence (P20813 whole entry): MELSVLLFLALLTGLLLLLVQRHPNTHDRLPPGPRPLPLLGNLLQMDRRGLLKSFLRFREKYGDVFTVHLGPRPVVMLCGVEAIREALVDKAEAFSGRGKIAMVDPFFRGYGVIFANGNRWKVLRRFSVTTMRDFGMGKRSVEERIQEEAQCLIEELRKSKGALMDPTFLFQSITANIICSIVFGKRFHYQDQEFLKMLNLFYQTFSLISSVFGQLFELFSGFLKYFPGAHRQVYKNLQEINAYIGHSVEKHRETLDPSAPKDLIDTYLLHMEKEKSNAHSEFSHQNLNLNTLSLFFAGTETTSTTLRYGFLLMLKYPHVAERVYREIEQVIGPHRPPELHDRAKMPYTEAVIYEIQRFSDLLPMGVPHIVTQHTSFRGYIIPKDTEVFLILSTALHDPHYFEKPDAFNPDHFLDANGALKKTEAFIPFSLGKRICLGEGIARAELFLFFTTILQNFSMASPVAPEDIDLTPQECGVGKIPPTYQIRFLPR

[16] = Metabolic stability in dog plasma assessed as half life; format: ADME, cell-free, Canis lupus familiaris
[17] = Mutagenicity in Salmonella typhimurium TA1535 by Ames test; format: toxicity; settings: salmonella enterica subsp. enterica serovar typhimurium
[18] = Metabolic stability in human liver microsomes assessed as half life at 1 uM incubated upto 60 mins in presence of NADPH; format: ADME, Microsome; method in brief: as §2
[19] = target: Solute carrier organic anion transporter family member 1B1 (Homo sapiens, UniProt Q9Y6L6); assay: Inhibition of OATP1B1 (unknown origin) transfected in HEK293 cells; format: cell-based; method in brief: as §3
Solute carrier organic anion transporter family member 1B1, sequence (Q9Y6L6 whole entry): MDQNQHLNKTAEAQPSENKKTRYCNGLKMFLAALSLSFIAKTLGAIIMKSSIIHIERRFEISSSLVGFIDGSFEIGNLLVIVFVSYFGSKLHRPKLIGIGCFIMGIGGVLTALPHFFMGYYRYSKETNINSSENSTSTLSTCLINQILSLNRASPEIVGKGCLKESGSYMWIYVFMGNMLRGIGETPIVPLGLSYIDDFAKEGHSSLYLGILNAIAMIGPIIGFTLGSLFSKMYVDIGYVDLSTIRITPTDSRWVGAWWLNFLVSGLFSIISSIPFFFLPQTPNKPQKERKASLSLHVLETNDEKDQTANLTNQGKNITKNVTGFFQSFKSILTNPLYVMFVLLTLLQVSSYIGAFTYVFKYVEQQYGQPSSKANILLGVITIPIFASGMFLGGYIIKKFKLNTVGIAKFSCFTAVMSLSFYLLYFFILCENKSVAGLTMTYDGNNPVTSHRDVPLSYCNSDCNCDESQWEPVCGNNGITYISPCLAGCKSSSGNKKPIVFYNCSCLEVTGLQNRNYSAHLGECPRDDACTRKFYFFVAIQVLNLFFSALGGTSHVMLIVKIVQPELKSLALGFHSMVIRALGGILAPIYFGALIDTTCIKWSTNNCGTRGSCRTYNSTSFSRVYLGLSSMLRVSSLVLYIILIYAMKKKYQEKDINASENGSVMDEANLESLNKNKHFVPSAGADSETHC

Hepatitis B virus = assay: Antiviral activity against HBV genotype D infected in human HepG2.117 cells assessed as decrease in HBV DNA production by qPCR analysis; format: functional, organism-based
Method in brief: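 HepG2.117 cells (integrated genotype D HBV genome, Tet-off promoter; kept in 1 μg/mL doxycycline) were seeded at 20,000 cells/well and given serial compound dilutions (2% DMSO) for 3 days at 37 °C. Lysates were taken in 0.33% NP40. Intracellular HBV DNA was quantified by qPCR and EC50/EC90 derived. For serum shift, 40% human serum was present during incubation. Mean ± SEM, n=3 (serum) or 13.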

Cytochrome P450 2C19 = Cytochrome P450 2C19 (Homo sapiens, UniProt P33261); assay: Inhibition of CYP2C19 in human liver microsomes in presence of NADPH; format: ADME, Microsome; method in brief: as §1
Cytochrome P450 2C19, sequence (P33261 whole entry): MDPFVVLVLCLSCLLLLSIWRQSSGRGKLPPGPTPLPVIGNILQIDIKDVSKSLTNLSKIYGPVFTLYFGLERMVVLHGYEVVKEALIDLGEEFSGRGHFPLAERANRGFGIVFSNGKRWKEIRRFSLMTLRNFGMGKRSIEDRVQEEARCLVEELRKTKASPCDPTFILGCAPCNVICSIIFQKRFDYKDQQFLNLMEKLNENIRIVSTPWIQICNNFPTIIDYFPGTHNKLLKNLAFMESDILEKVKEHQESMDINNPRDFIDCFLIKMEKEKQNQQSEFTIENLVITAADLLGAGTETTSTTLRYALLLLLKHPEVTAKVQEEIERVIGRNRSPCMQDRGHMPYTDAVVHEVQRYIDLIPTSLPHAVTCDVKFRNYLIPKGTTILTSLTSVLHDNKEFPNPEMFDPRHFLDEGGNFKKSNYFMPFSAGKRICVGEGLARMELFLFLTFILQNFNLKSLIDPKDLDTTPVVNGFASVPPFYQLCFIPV

[20] = Metabolic stability in mouse liver microsomes assessed as half life at 1 uM incubated upto 60 mins in presence of NADPH; format: ADME, Microsome; method in brief: as §2

Cytochrome P450 2C9, sequence (P11712 whole entry, canonical isoform): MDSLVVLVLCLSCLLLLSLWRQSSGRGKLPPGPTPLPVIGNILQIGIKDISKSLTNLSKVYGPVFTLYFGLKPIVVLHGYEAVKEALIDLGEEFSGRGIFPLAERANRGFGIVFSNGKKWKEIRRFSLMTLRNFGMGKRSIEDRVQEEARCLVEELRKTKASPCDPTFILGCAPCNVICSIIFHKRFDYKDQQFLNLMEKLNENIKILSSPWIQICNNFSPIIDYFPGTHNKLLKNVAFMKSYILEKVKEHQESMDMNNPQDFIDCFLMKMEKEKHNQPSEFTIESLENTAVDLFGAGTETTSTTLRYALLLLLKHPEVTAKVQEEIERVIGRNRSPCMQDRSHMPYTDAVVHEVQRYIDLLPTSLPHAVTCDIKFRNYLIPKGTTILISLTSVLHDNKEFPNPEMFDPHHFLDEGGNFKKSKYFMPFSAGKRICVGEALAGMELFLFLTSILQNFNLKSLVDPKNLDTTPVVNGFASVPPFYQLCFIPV

C#CC1(NC(=O)C(=O)c2c(C)c(C(=O)Nc3ccc(F)c(C#N)c3)n(C)c2C)COC1
IC50 (Cytochrome P450 2C9): > 50 µM | Activity [1]: Non-toxic | half-life at 1 µM [2]: > 1 h | Activity [3]: Non-toxic | half-life [4]: > 4 h | half-life at 1 µM [5]: > 1 h | Activity [6]: Non-toxic | half-life [7]: > 4 h | half-life [8]: > 4 h | half-life at 1 µM [9]: > 1 h | Activity [10]: Non-toxic | IC50 [11]: > 10 µM | inhibition at 10 µM (UGT1A1): 7.3% | half-life [12]: 1.64 h | IC50 (Cytochrome P450 3A4): > 50 µM | Activity [13]: Non-toxic | IC50 (Cytochrome P450 2C8): 48.6 µM | IC50 [14]: > 11.8 µM | half-life [15]: > 4 h | IC50 (Cytochrome P450 2D6): > 50 µM | IC50 (Cytochrome P450 1A2): > 50 µM | IC50 (Cytochrome P450 2B6): > 50 µM | half-life [16]: > 4 h | Activity [17]: Non-toxic | half-life at 1 µM [18]: > 1 h | IC50 [19]: > 11.8 µM | EC50 (Hepatitis B virus): 0.00063 µM | EC90 (Hepatitis B virus): 0.00317 µM | IC50 (Cytochrome P450 2C19): > 50 µM | half-life at 1 µM [20]: > 1 h

C#CC1(N(COP(=O)([O-])[O-])C(=O)C(=O)c2c(C)c(C(=O)Nc3ccc(F)c(C#N)c3)n(C)c2C)COC1.[Na+].[Na+]
IC50 (Cytochrome P450 2C9): > 100 µM | Activity [1]: Non-toxic | half-life at 1 µM [2]: > 1 h | Activity [3]: Non-toxic | half-life [4]: > 4 h | half-life at 1 µM [5]: > 1 h | Activity [6]: Non-toxic | half-life [7]: > 4 h | half-life [8]: > 4 h | half-life at 1 µM [9]: > 1 h | Activity [10]: Non-toxic | IC50 [11]: > 300 µM | inhibition at 10 µM (UGT1A1): 11.2% | IC50 (Cytochrome P450 3A4): > 100 µM | Activity [13]: Non-toxic | IC50 (Cytochrome P450 2C8): > 100 µM | IC50 [14]: ~50 µM | half-life [15]: > 4 h | IC50 (Cytochrome P450 2D6): > 100 µM | IC50 (Cytochrome P450 1A2): > 100 µM | IC50 (Cytochrome P450 2B6): > 100 µM | half-life [16]: > 4 h | Activity [17]: Non-toxic | half-life at 1 µM [18]: > 1 h | IC50 [19]: ~50 µM | EC50 (Hepatitis B virus): 0.00145 µM | IC50 (Cytochrome P450 2C19): > 100 µM | half-life at 1 µM [20]: > 1 h
